Calls of active or inactive are those of the source. No cut-off for these calls is given here.
Tests used:
HeLa = assay: Cell cycle arrest in human HeLa cells assessed as reduction in phosphorylated cdc2 Tyr15 level at 10 to 100 nM after 24 to 48 hrs by Western Blot analysis; format: functional, cell-based
Summary of the method: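 HeLa cells exposed to 10 or 100 nM for 24 or 48 h, washed in ice-cold PBS, lysed on ice 30 min, spun at 15000g at 4 °C. 20 μg protein run on 7.5–15% SDS–PAGE, blotted to PVDF, blocked overnight at 4 °C. Primary antibodies 2 h at room temperature, peroxidase secondary 60 min, ECL detection, β-actin reprobe as loading control.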

MCF7 = assay: Ratio of Combretastatin A-4 IC50 to compound IC50 for human MCF7 cells; format: functional

Q: What does the source list for COC(=O)c1sc2cc(OC)ccc2c1Nc1cc(OC)c(OC)c(OC)c1?
A: Activity (HeLa): Active; Ratio IC50 (MCF7): 2

Reference: ChEMBL document CHEMBL2331329, “Synthesis and biological evaluation of 2-(alkoxycarbonyl)-3-anilinobenzo[b]thiophenes and thieno[2,3-b]pyridines as new potent anticancer agents” (J Med Chem, 2013)
